Experimental data reported in ChEMBL document CHEMBL4024765 (J Med Chem, 2017).
≈ marks a conversion by molar mass, not a printed value.

Legend:
Liver [1] = assay: Drug metabolism in BALB/c mouse liver microsomes assessed as oxidation of aldehyde to carboxylic acid at 1 uM in presence of NADPH by mass spectrometric analysis; type: ADME, microsome
Outline: (§1)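 Compound at 1 μM with 0.35 mg/ml male BALB/c mouse liver microsomes, 1 mM NADPH, 100 mM phosphate pH 7.4, 37 °C, 30 min; triplicate. Stopped by ice-cold acetonitrile with carbamazepine internal standard; parent loss by LC-MS/MS (ESI positive, MRM) as % remaining; scan data screened for putative metabolite fragments.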

Liver [2] = assay: Drug metabolism in BALB/c mouse liver microsomes assessed as aldehyde reduction at 1 uM in presence of NADPH by mass spectrometric analysis; type: ADME, microsome; outline: as §1
[3] = Half life in BALB/c mouse liver microsomes at 1 uM in presence of NADPH by LC-MS/MS analysis; type: ADME, microsome; outline: as §1
Liver [4] = assay: Drug metabolism in BALB/c mouse liver microsomes assessed as N-dealkylation on tertiary amine at 1 uM in presence of NADPH by mass spectrometric analysis; type: ADME, microsome; outline: as §1
[5] = n-Octanol-buffer distribution coefficient, log D of the compound at pH 7.4 […] by HPLC based shake flask method; type: physicochemical
Plasmodium berghei = assay: Antimalarial activity against chloroquine-sensitive Plasmodium berghei ANKA infected in C57BL/6 mouse assessed as supression of parasitemia at 30 mg/kg, po administered for 4 consecutive days starting at 2 hrs post infection by peter's test relative to control; type: functional
Outline: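 P. berghei ANKA passaged in C57BL/6 donor; test mice infected ip with 200 μL of 1 × 10⁷ parasitized erythrocytes in PBS. Oral dosing 30 mg/kg at 2 h post-infection, then daily D0–D3; PBS-dosed controls. Parasitemia read on D4 from Giemsa-stained, methanol-fixed tail thin films; suppression relative to control.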

Liver [6] = assay: Drug metabolism in BALB/c mouse liver microsomes assessed as oxidation of quinoline core or pyridyl ring at 1 uM in presence of NADPH by mass spectrometric analysis; type: ADME, microsome; outline: as §1
Plasmodium falciparum [7] = assay: Resistance index, ratio of IC50 for chloroquine-resistant synchronized trophozoite stage of Plasmodium falciparum Dd2 to IC50 for chloroquine-sensitive synchronized trophozoite stage of Plasmodium falciparum NF54; type: functional
Plasmodium falciparum [8] = assay: Antiplasmodial activity against chloroquine-resistant synchronized trophozoite stage of Plasmodium falciparum 7G8 after 48 hrs by NBT dye based LDH assay; type: functional; details: 7G8, 48 h
Plasmodium falciparum [9] = assay: Antiplasmodial activity against chloroquine-resistant synchronized trophozoite stage of Plasmodium falciparum Dd2 after 48 hrs by NBT dye based LDH assay; type: functional; details: Dd2, 48 h
[10] = Kinetic solubility of compound in simulating fasting state biorelevant media at pH 6.5 after 2 hrs by shake flask method; type: physicochemical; details: fasted-state simulating biorelevant medium, read-out: Kinetic_solubility
Plasmodium falciparum [11] = assay: Resistance index, ratio of IC50 for chloroquine-resistant synchronized trophozoite stage of Plasmodium falciparum 7G8 to IC50 for chloroquine-sensitive synchronized trophozoite stage of Plasmodium falciparum NF54; type: functional
Plasmodium falciparum [12] = assay: Antiplasmodial activity against chloroquine-sensitive synchronized trophozoite stage of Plasmodium falciparum NF54 after 48 hrs by NBT dye based LDH assay; type: functional; details: NF54, 48 h
CHO = assay: Cytotoxicity against CHO cells by MTT assay; type: cell-based; details: Cricetulus griseus
Outline: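 MTT assay on CHO cells. DMSO stock diluted in complete medium; 10-fold serial dilutions, 6 concentrations from 100 to 0.001 μg/mL; emetine reference; triplicate on each occasion. IC50 from non-linear fit of full dose-response curves.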

[13] = Inhibition of beta hematin formation by detergent based assay
Outline: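 β-hematin formation from hematin in 1 M acetate buffer pH 4.9 with NP40 detergent, compound serially diluted from 20 mM DMSO stock; ~5 h at 37 °C. Free heme complexed with pyridine/acetone/HEPES pH 7.4 solution, absorbance at 405 nm; IC50 from dose-response curves.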

[14] = Intrinsic clearance in BALB/c mouse liver microsomes at 1 uM in presence of NADPH by LC-MS/MS analysis; type: ADME, microsome; details: read-out: CLH; outline: as §1
[15] = Selectivity index, ratio of IC50 for CHO cells to IC50 for chloroquine-sensitive synchronized trophozoite stage of Plasmodium falciparum NF54; type: toxicity; details: hamster; read-out: Ratio IC50
Liver [16] = assay: Drug metabolism in BALB/c mouse liver microsomes assessed as N-dealkylation with oxidative deamination at 1 uM in presence of NADPH by mass spectrometric analysis; type: ADME, microsome; outline: as §1
[17] = Metabolic stability in BALB/c mouse liver microsomes assessed as parent compound remaining at 1 uM after 30 mins in presence of NADPH by LC-MS/MS analysis; type: ADME, microsome; details: read-out: Stability; outline: as §1
[18] = n-Octanol-buffer distribution coefficient, log D of the compound at pH 5 incubated for 4 hrs by UV-vis based shake flask method; type: physicochemical
Plasmodium falciparum [19] = assay: Increase in hemoglobin levels in chloroquine-sensitive synchronized ring stage of Plasmodium falciparum NF54 after 32 hrs by flow cytometric analysis; type: functional
Outline: (§2)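 Sorbitol-synchronized (5%) ring-stage cultures exposed to compound at multiples of IC50 for 32 h; trophozoites freed with 0.05% saponin, PBS-washed, counted by hemocytometer and flow cytometry. Hypotonic lysis/sonication, then sequential SDS/pyridine fractionation into hemoglobin, free heme and hemozoin (SDS/NaOH) fractions; each measured by UV-vis as Fe(III) heme-pyridine complex.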

Plasmodium falciparum [20] = assay: Decrease in hemozoine formation in chloroquine-sensitive synchronized ring stage of Plasmodium falciparum NF54 after 32 hrs by flow cytometric analysis; type: functional; outline: as §2
Plasmodium falciparum [21] = assay: Increase in free heme levels in chloroquine-sensitive synchronized ring stage of Plasmodium falciparum NF54 after 32 hrs by flow cytometric analysis; type: functional; outline: as §2
[22] = biological target: Voltage-gated inwardly rectifying potassium channel KCNH2 (Homo sapiens, UniProt Q12809); assay: Inhibition of human ERG expressed in CHO cells by automated patch clamp method; type: cell-based
Sequence of Voltage-gated inwardly rectifying potassium channel KCNH2 (Q12809 whole entry): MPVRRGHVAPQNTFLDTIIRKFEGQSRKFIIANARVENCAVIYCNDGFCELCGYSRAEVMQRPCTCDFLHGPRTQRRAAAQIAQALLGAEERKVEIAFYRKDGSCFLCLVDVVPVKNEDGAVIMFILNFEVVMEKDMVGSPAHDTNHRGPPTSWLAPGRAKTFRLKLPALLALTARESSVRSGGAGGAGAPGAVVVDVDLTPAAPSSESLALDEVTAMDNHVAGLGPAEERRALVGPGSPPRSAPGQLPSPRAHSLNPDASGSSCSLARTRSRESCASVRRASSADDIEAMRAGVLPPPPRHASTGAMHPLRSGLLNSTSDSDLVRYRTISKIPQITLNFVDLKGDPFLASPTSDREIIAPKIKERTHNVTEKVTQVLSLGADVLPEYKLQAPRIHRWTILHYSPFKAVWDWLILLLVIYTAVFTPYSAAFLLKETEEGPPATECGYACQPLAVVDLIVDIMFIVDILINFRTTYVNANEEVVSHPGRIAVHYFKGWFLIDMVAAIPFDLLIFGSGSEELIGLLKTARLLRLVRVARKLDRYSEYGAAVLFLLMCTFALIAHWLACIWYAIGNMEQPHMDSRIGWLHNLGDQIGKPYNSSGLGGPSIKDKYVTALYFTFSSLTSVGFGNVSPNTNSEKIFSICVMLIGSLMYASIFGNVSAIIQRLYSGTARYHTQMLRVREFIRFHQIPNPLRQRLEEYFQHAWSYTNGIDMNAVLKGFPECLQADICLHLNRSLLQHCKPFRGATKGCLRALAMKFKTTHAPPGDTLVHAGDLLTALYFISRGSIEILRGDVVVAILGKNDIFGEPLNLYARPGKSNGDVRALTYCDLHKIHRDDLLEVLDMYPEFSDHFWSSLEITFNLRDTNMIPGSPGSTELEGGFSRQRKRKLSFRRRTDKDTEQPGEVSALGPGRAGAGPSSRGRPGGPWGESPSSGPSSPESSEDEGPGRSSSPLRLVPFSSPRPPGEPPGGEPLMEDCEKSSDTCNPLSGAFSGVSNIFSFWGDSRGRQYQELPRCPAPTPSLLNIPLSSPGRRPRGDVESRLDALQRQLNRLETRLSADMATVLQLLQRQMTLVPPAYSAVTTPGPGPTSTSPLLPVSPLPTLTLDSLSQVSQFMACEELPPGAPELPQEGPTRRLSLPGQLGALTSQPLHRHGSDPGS

Structure (SMILES) | Drug metabolism (Liver [1]) | Drug metabolism (Liver [2]) | half-life at 1 µM [3] | Drug metabolism (Liver [4]) | logD [5] | Activity (Plasmodium berghei) | Drug metabolism (Liver [6]) | Ratio IC50 (Plasmodium falciparum [7]) | IC50 (Plasmodium falciparum [8]) | IC50 (Plasmodium falciparum [9]) | solubility kinetic at 2 h [10] | Ratio IC50 (Plasmodium falciparum [11]) | IC50 (Plasmodium falciparum [12]) | IC50 (CHO) | IC50 [13] | CLint scaled at 1 µM [14] | remaining at 0.5 h, 1 µM [17] | Activity (Plasmodium falciparum [19]) | Activity (Plasmodium falciparum [20]) | Activity (Plasmodium falciparum [21]) | other results
CN(Cc1ccccc1)Cc1cccc(CNc2ccnc3cc(Cl)ccc23)c1.Cl | Metabolite_Detected | Metabolite_Detected | 6.15 min | Metabolite_Detected | 3.56 | 97.5% | Metabolite_Detected | 3.1 | 69.6 nM | 44.5 nM | 51.8 µM | 4.8 | 14.4 nM | 9500 nM | 13400 nM | 1110 mL/min/kg | 3.57% | – | – | – | selectivity ratio [15]: 660; Drug metabolism (Liver [16]): Metabolite_Detected; logD at 4 h [18]: 1.33
CN(Cc1ccc(CNc2ccnc3cc(C#N)ccc23)cc1)Cc1ccccn1 | Metabolite_Detected | Metabolite_Detected | 6.22 min | Metabolite_Detected | 2.84 | 98% | Metabolite_Detected | 1.9 | 134 nM | 146 nM | 144 µM (≈ 56.5 µg/mL) | 1.8 | 76.4 nM | 11200 nM | 24800 nM | 1100 mL/min/kg | 3.63% | Dose-dependent effect | Dose-dependent effect | Dose-dependent effect | selectivity ratio [15]: 146; Drug metabolism (Liver [16]): Metabolite_Detected; logD at 4 h [18]: 1
CCN(CC)CCCC(C)Nc1ccnc2cc(Cl)ccc12 (centres undefined) [CHLOROQUINE] | – | – | – | – | – | 91.2% | – | – | – | – | – | – | – | – | – | – | – | – | – | – | –
CCN(CC)CCCC(C)Nc1ccnc2cc(Cl)ccc12 (centres undefined) [CHLOROQUINE PHOSPHATE] | – | – | – | – | – | – | – | – | – | – | – | – | – | – | 26100 nM | – | – | – | – | – | –
CN(Cc1ccccn1)Cc1ccccc1CNc1ccnc2cc(Cl)ccc12 | Metabolite_Detected | Metabolite_Detected | 5.49 min | Metabolite_Detected | 3.79 | 82.4% | Metabolite_Detected | 2.5 | 184 nM | 137 nM | 165 µM (≈ 66.4 µg/mL) | 3.4 | 54.4 nM | 40200 nM | 17900 nM | 1220 mL/min/kg | 2.32% | Dose-dependent effect | Dose-dependent effect | Dose-dependent effect | IC50 [22]: 870 nM; selectivity ratio [15]: 740; Drug metabolism (Liver [16]): Metabolite_Detected; logD at 4 h [18]: 0.9
CCN(CC)CCCC(C)Nc1ccnc2cc(Cl)ccc12 (centres undefined) | – | – | – | – | – | – | – | – | – | – | – | – | – | – | – | – | – | Dose-dependent effect | Dose-dependent effect | Dose-dependent effect | –
Cc1ncc2n1-c1ccc(Cl)cc1C(c1ccccc1F)=NC2 [MIDAZOLAM] | – | – | 4.74 min | – | – | – | – | – | – | – | – | – | – | – | – | 1420 mL/min/kg | 1.33% | – | – | – | –
CN(Cc1ccccc1)Cc1cccc(CNc2ccnc3cc(Cl)ccc23)c1 [listing 1 of 2 here] | – | – | – | – | – | 99.9% | – | – | – | – | – | – | – | – | – | – | – | – | – | – | –
COC(=O)[C@H]1[C@H]2C[C@@H]3c4[nH]c5cc(OC)ccc5c4CCN3C[C@H]2C[C@@H](OC(=O)c2cc(OC)c(OC)c(OC)c2)[C@@H]1OC [RESERPINE] | – | – | – | – | – | – | – | – | – | – | < 5 µM | – | – | – | – | – | – | – | – | – | –
C[C@H]1[C@H](OC(=O)CCC(=O)O)O[C@@H]2O[C@@]3(C)CC[C@H]4[C@H](C)CC[C@@H]1[C@@]24OO3 [ARTESUNATE] | – | – | – | – | – | – | – | 2.6 | 7.7 nM | 14.3 nM | – | 1.4 | 5.6 nM | – | – | – | – | – | – | – | –
CN(Cc1ccccc1)Cc1cccc(CNc2ccnc3cc(Cl)ccc23)c1 [listing 2 of 2 here] | – | – | – | – | – | – | – | – | – | – | – | – | – | – | – | – | – | Dose-dependent effect | Dose-dependent effect | Dose-dependent effect | –
CN(Cc1ccc(CNc2ccnc3cc(Cl)ccc23)cc1)Cc1ccccn1 | Metabolite_Detected | Metabolite_Detected | 5.35 min | Metabolite_Detected | 2.85 | 91.4% | Metabolite_Detected | 3.9 | 114 nM | 151 nM | 197 µM (≈ 79.2 µg/mL) | 3 | 38.5 nM | 15700 nM | 17200 nM | 1250 mL/min/kg | 2.08% | Dose-dependent effect | Dose-dependent effect | Dose-dependent effect | selectivity ratio [15]: 408; Drug metabolism (Liver [16]): Metabolite_Detected; logD at 4 h [18]: 0.84
CN(Cc1ccccn1)Cc1ccccc1CNc1ccnc2cc(C#N)ccc12 | Metabolite_Detected | Metabolite_Detected | 5.35 min | Metabolite_Detected | 3.8 | 47.1% | Metabolite_Detected | 1.3 | 307 nM | 162 nM | 172 µM (≈ 67.8 µg/mL) | 2.4 | 127 nM | 27600 nM | 16600 nM | 1250 mL/min/kg | 2.08% | Dose-dependent effect | Dose-dependent effect | Dose-dependent effect | selectivity ratio [15]: 218; Drug metabolism (Liver [16]): Metabolite_Detected; logD at 4 h [18]: 0.81
CN(Cc1cccc(CNc2ccnc3cc(Cl)ccc23)c1)Cc1ccccn1 | Metabolite_Detected | Metabolite_Detected | 5.89 min | Metabolite_Detected | 2.47 | 97.8% | Metabolite_Detected | 4.1 | 83.8 nM | 124 nM | 59.8 µM (≈ 24.1 µg/mL) | 2.8 | 30.1 nM | 8300 nM | 20800 nM | 1140 mL/min/kg | 2.96% | Dose-dependent effect | Dose-dependent effect | Dose-dependent effect | selectivity ratio [15]: 275; Drug metabolism (Liver [16]): Metabolite_Detected; logD at 4 h [18]: 0.82
